Series [1] addresses Cannabinoid receptor 1 (Rattus norvegicus) (UniProt P20272). The series can be described thus: Allosteric agonist activity at N-terminal GFP-tagged rat CB1R expressed in HEK293 cells assessed as inhibition of forskolin-induced cAMP production by measuring cAMP accumulation at minimal level at higher concentrations after 30 min by TR-FRET assay relative to forskolin. The series is classed as functional, cell-based. In a few lines: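 HEK293 cells stably expressing N-terminal GFP-tagged rat CB1R were trypsin-EDTA dissociated and resuspended in HBSS with 0.1% BSA and 0.5mM IBMX at 500 cells/well. Cells got 5μM forskolin plus compound (1 pM – 10 μM) alone for 30 min. 4-parameter fit; Emin is the lower plateau. n ≥ 3, triplicate.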
(Changes in cAMP serve as a functional read-out for many G protein-coupled receptors.)

Series [2] deals with T1, Cannabinoid receptor 1 (Homo sapiens, UniProt P21554). The experiment in a line: Positive allosteric modulatory activity at human CB1R expressed in CHO-K1 cells assessed as increase in CP55940-induced beta-arrestin2 recruitment after 90 mins in presence of CP55940 at EC20 concentration by pathhunter beta-arrestin assay relative to control. The series is classed as cell-based. In short, it runs like this:
(§1)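 Read-out was chemiluminescent β-arrestin2 recruitment, fit with a 4-parameter regression. n = 1–3 independent experiments in duplicate.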
In general terms: Activated receptors often draw arrestin, which recruitment assays turn into a signal.

For series [3], the target named is T1, Cannabinoid receptor 1. The experiment in a line: Positive allosteric modulatory activity at human CB1R expressed in CHO-K1 cells assessed as increase in CP55940-induced inhibition of forskolin-stimulated cAMP production after 30 mins in presence of CP55940 at EC20 concentration by hit-hunter cAMP assay. In kind it is functional, cell-based. In short, it runs like this:
(§2)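 Read-out was chemiluminescent cAMP detection, fit with a variable-slope 4-parameter regression. n = 1–3 independent experiments in duplicate.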

The conditions of series [4]: buffer, pH 7.4, 24 h.
The target of series [5] is T1, Cannabinoid receptor 1. The series can be described thus: Positive allosteric modulatory activity at human CB1R expressed in CHO-K1 cells assessed as increase in CP55940-induced inhibition of forskolin-stimulated cAMP production after 30 mins in presence of CP55940 at EC20 concentration by hit-hunter cAMP assay relative to control. The series is classed as functional, cell-based. In short, it runs like this:
as §2

Series [6] has as its target T1, Cannabinoid receptor 1. The experiment in a line: Positive allosteric modulatory activity at human CB1R expressed in CHO-K1 cells assessed as increase in CP55940-induced beta-arrestin2 recruitment after 90 mins in presence of CP55940 at EC20 concentration by pathhunter beta-arrestin assay. In kind it is cell-based. In a few lines: as §1
Series [7] has as its system Mus musculus. The experiment in a line: Reduction of intraocular pressure in ocular hypertensive NEE mouse harboring Sh3pxd2b deletion mutant at 0.2% administered topically to eye after 6 hrs by tonometry. The series is classed as functional. In a few lines: (§3)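 Ocular hypertensive NEE mice (1 bp deletion in Sh3pxd2b) received topical 0.2% compound alone. IOP change from baseline (time 0) was measured at 1, 6 and 12 h; paired t-tests.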

The test system of series [8] is Mus musculus. The series can be described thus: Antinociceptive activity in C57BL/6 mouse at 3 to 10 mg/kg, ip after 20 mins post treatment by warm water tail-flick assay. The series is classed as functional, organism-based.
The conditions of series [9]: buffer, pH 7.4, 2 h.
For series [10] the following is noted: human, microsomes, 1 µM.
Series [11] is described as follows: Toxicity in C57BL/6 mouse assessed as catalepsy at 0.1 to 10 mg/kg, ip after 5 mins by bar holding assay. The series is classed as organism-based. Particulars: in vivo. In short, it runs like this:
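Male C57BL/6 mice were given 0.1 – 10 mg/kg compound or vehicle (1:1:18 ethanol:cremaphor:saline). Catalepsy was assessed at 5 min as % MPE with a 60 sec maximum. n = 5–6.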

For series [12] the following is noted: rat, microsomes, 1 µM.
Series [13] has as its system Mus musculus. The experiment in a line: Reduction of intraocular pressure in ocular hypertensive NEE mouse harboring Sh3pxd2b deletion mutant at 0.2% administered topically to eye after 1 hr by tonometry. In kind it is functional. In short, it runs like this: as §3
Series [14] is described as follows: Half life in rat liver microsomes at 1 uM up to 45 mins in presence of NADPH by LC-MS/MS analysis. On the technique in general: Liver microsomes are a subcellular fraction often used to study metabolism.
For series [15], the system named is Mus musculus. The experiment in a line: Potentiation of […] WIN55212-2-induced reduction in intraocular pressure in ocular normotensive C57BL/6J mouse assessed as change in IOP at 0.2% administered topically to eye measured after 12 hrs by tonometry. In kind it is functional.
In series [16] the target is Cannabinoid receptor 1 (Mus musculus) (UniProt P47746). The experiment in a line: Positive allosteric modulation activity at CB1 receptor in C57BL/6 mouse hippocampal neurons assessed as increase in depolarization-induced suppression of excitation at 1 uM at -70 mV holding potential by whole cell patch clamp assay.
The nature of series [17]: Toxicity in C57BL/6 mouse assessed as effect on hypothermia at 0.1 to 10 mg/kg, ip after 15 mins by thermometric method. The series is classed as organism-based. The settings on record: in vivo. In a few lines: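 Male C57BL/6 mice were given 0.1 – 10 mg/kg compound or vehicle (1:1:18 ethanol:cremaphor:saline). Body temperature was measured at 15 min and expressed relative to vehicle (100%). n = 5–6.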

The test system of series [18] is Mus musculus. The experiment in a line: Potentiation of […] WIN55212-2-induced reduction in intraocular pressure in ocular normotensive C57BL/6J mouse assessed as change in IOP at 0.2% administered topically to eye measured after 1 hr by tonometry. The series is classed as functional.
Series [19] in a line: Half life in human liver microsomes at 1 uM up to 45 mins in presence of NADPH by LC-MS/MS analysis.
The subject of series [20] is Mus musculus. The experiment in a line: Reduction of intraocular pressure in ocular hypertensive NEE mouse harboring Sh3pxd2b deletion mutant at 0.2% administered topically to eye after 12 hrs by tonometry. The series is classed as functional, organism-based. In a few lines:
as §3

The test system of series [21] is Mus musculus. The experiment in a line: Potentiation of […] WIN55212-2-induced reduction in intraocular pressure in ocular normotensive C57BL/6J mouse assessed as change in IOP at 0.2% administered topically to eye measured after 6 hrs by tonometry. The series is classed as functional.
Series [22] addresses Cannabinoid receptor 1 (Rattus norvegicus) (UniProt P20272). The experiment in a line: Positive allosteric modulatory activity at N-terminal GFP-tagged rat CB1R receptor expressed in HEK293 cells assessed as leftward shift in CP55940 dependent concentration response curve for inhibition of forskolin-induced cAMP accumulation after 30 mins by TR-FRET assay. The series is classed as functional, cell-based.

The target in series [23] is T1, Cannabinoid receptor 1. The series can be described thus: Agonist activity at human CB1 receptor expressed in CHO cell membranes assessed as increase in G-protein coupling by measuring [35S]GTPgammaS binding after 90 mins in presence of [35S]GTPgammaS by liquid scintillation analysis relative to control. In kind it is functional. In short, it runs like this: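 [35S]GTPγS binding to G protein in membranes from CHO cells stably expressing human CB1R, with test compound given alone. Data fit to a variable-slope 4-parameter nonlinear regression. n = 4–6 independent experiments in duplicate.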

Series [24] concerns the target Cannabinoid receptor 1 (Rattus norvegicus) (UniProt P20272). The series can be described thus: Positive allosteric modulatory activity at N-terminal GFP-tagged rat CB1R receptor expressed in HEK293 cells assessed as downward shift in CP55940 dependent concentration response curve for inhibition of forskolin-induced cAMP accumulation after 30 mins by TR-FRET assay. In kind it is functional, cell-based.

Series [25] addresses T1, Cannabinoid receptor 1. The series can be described thus: Allosteric agonist activity at human CB1R expressed in CHO-K1 cells assessed as inhibition of forskolin-induced cAMP accumulation by measuring cAMP accumulation at minimal level at higher concentrations after 90 mins by hit-hunter cAMP assay relative to forskolin. The series is classed as functional, cell-based. In a few lines: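 HitHunter CHO-K1 hCB1R cells (20,000/well) were held overnight in Opti-MEM with 1% FBS. They were then co-treated at 37°C with 10 μM forskolin plus compound alone (0.10 nM – 10 μM) for 90 min. Chemiluminescent cAMP detection followed (two 60-min room-temperature steps). Data as % forskolin, variable-slope 4-parameter fit; Emin is the lower plateau. n ≥ 6, triplicate.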

The target of series [26] is T1, Cannabinoid receptor 1. The series can be described thus: Allosteric agonist activity at human CB1R expressed in CHO-K1 cells assessed as increase in beta arrestin2 recruitment after 90 mins by pathhunter beta-arrestin assay relative to CP55940. The series is classed as cell-based. In a few lines: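 PathHunter CHO-K1 hCB1R cells (20,000/well) were held overnight in Opti-MEM with 1% FBS. Compound alone (0.10 nM – 10 μM) was given at 37°C for 90 min, then detection solution for 60 min at room temperature and chemiluminescence was read.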

Series [27] deals with T1, Cannabinoid receptor 1. The experiment in a line: Positive allosteric modulatory activity at human CB1R expressed in CHO-K1 cells assessed as increase in CP55940-induced inhibition of forskolin-induced cAMP accumulation by measuring cAMP accumulation at minimal level at higher concentration after 90 mins in presence of 100 nM CP55940 by hit-hunter cAMP assay relative to forskolin. The series is classed as functional, cell-based. In short, it runs like this:
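Uses the HitHunter CHO-K1 hCB1R cAMP set-up above. […] Data normalized to % forskolin, 4-parameter fit. n ≥ 6, triplicate.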

Series [28] addresses T1, Cannabinoid receptor 1. The experiment in a line: Positive allosteric modulatory activity at human CB1R expressed in CHO-K1 cells assessed as maximal increase in CP55940-induced beta arrestin2 recruitment after 90 mins in presence of 100 nM CP55940 by pathhunter beta-arrestin assay relative to CP55940. In kind it is cell-based.

In general, Emax refers to the maximal effect, on the per cent scale that the assay sets. By EC50 is commonly meant the concentration needed to bring the measured effect to its halfway point.

SMILES strings stand for the structures. Calls of active or inactive are those of the source. The rule behind the calls is not given here.

T1 sequence (P21554 whole entry): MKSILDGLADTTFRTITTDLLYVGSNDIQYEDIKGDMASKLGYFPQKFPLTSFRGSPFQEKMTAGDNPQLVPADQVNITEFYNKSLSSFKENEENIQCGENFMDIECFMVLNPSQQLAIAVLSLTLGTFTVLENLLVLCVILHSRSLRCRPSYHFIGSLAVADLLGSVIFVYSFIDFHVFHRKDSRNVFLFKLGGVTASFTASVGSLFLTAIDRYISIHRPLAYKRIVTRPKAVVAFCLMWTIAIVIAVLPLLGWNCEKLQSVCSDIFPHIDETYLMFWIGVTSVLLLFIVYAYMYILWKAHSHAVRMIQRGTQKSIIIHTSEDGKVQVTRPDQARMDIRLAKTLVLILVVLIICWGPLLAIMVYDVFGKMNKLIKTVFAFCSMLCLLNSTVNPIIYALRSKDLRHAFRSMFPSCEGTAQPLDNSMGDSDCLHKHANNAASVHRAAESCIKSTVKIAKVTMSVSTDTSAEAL
Cannabinoid receptor 1 (Rattus norvegicus), sequence (P20272 whole entry): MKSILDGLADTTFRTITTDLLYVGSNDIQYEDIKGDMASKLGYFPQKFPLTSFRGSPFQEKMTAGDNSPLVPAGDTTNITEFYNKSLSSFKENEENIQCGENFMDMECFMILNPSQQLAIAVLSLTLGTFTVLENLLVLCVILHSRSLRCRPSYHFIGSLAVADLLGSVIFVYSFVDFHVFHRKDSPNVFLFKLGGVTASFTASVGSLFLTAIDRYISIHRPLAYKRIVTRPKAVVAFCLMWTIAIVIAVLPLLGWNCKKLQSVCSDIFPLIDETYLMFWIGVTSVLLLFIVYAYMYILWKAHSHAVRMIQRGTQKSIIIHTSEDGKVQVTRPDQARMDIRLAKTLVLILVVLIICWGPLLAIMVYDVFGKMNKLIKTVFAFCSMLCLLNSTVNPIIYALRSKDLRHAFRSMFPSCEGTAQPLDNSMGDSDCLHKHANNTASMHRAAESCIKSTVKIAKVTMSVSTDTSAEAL
Cannabinoid receptor 1 (Mus musculus), sequence (P47746 whole entry): as the sequence (P20272 whole entry) above, with E95D counted along it

On to `CCCCCCC(C)(C)c1ccc([C@@H]2C[C@H](O)CC[C@H]2CCCO)c(O)c1`, for which the Emin in series [1] was 29%.
For the molecule `O=[N+]([O-])CC(c1ccncc1)c1c(-c2ccccc2)[nH]c2ccccc12` (centres undefined), the Emax on Cannabinoid receptor 1 [2] amounted to 25%; at Cannabinoid receptor 1 [5] it was 110%. Besides, the EC50 at Cannabinoid receptor 1 [3] was 510 nM; at Cannabinoid receptor 1 [6] it was 4000 nM. The Therm_solubility in series [4] was determined as 36.7 µM.
Consider `O=[N+]([O-])CC(c1ncccc1F)c1c(-c2ccccc2)[nH]c2ccccc12` (centres undefined), for which the Activity in the series on Mus musculus [7] is recorded as 3.6 mmHg; in series [11] it was “Non-Toxic”; in the series with Mus musculus [13], 2.5 mmHg; in the series with Mus musculus [15], 0.1 mmHg; in series [17], “Non-Toxic”; with Mus musculus [18], -0.7 mmHg. Besides, the Activity in the series on Mus musculus [21] is -0.6 mmHg. Also, in the series on Mus musculus [8], the result was inactive. Further, the Kinetic_solubility in series [9] was 3.13 µM. Moreover, the CLH in [10] is 84.5 µL/min; in [12] it was 556 µL/min. For the same molecule, the t1/2 stood at 4.08 min in series [14] and 27.4 min in series [19]. Besides, in series [16], the outcome was Active. In addition, the inhibition entry in the series on Mus musculus [20] is “inactive”.
Turning to `O=[N+]([O-])CC(c1ccccn1)c1c(-c2ccccc2)[nH]c2ccccc12` (centres undefined), the figures for the Emax at Cannabinoid receptor 1 [2] and on Cannabinoid receptor 1 [5] were 5.8% and 130%, respectively. In addition, the EC50 on Cannabinoid receptor 1 [3] is 260 nM; on Cannabinoid receptor 1 [6] it was above 10000 nM. The Therm_solubility in [4] was determined as 2.8 µM.
For `O=[N+]([O-])CC(c1ccccc1)c1c(-c2cccnc2)[nH]c2ccccc12` (centres undefined), in that order: 9.2%, 150%, 1100 nM, above 10000 nM and 4.9 µM.
Take `O=[N+]([O-])CC(c1ccccc1)c1c(-c2ccccc2)[nH]c2ccccc12` (racemic): the Activity result in series [22] and in series [24] was “Dose-dependent effect” in each case. Further, the Emax on Cannabinoid receptor 1 [23] turned out to be 28%; on Cannabinoid receptor 1 [26], 27%; at Cannabinoid receptor 1 [2] it was 46%; at Cannabinoid receptor 1 [28] it was 72%. The values for the Emin on Cannabinoid receptor 1 [25] and at Cannabinoid receptor 1 [27] were 1.8% and 21%, respectively.
On to `O=[N+]([O-])CC(c1ccccc1)c1c(-c2ccncc2)[nH]c2ccccc12` (centres undefined), for which the values for the Emax on Cannabinoid receptor 1 [2] and on Cannabinoid receptor 1 [5] were 19% and 88%, respectively. Moreover, the EC50 is 3100 nM on Cannabinoid receptor 1 [3] and 1600 nM on Cannabinoid receptor 1 [6]. Also, the Therm_solubility in series [4] stood at 2.1 µM.
Turning to `O=[N+]([O-])CC(c1ccccc1)c1c(-c2ccccc2)[nH]c2cnccc12` (centres undefined), the results for the Emax at Cannabinoid receptor 1 [2] and on Cannabinoid receptor 1 [5] were 5.1% and 5.2%, respectively. The results for the EC50 on Cannabinoid receptor 1 [3] and at Cannabinoid receptor 1 [6] were 450 nM and above 10000 nM, respectively. The molecule also displayed a Therm_solubility in series [4] of 6.8 µM.
As for `O=[N+]([O-])CC(c1cccnc1)c1c(-c2ccccc2)[nH]c2ccccc12` (centres undefined), the Emax was -8.1% at Cannabinoid receptor 1 [2] and 170% at Cannabinoid receptor 1 [5]. Also, the EC50 on Cannabinoid receptor 1 [3] is 3100 nM; at Cannabinoid receptor 1 [6], above 10000 nM. In series [4], the Therm_solubility was 1.1 µM.
On the same counts, the results for `O=[N+]([O-])CC(c1ccccc1)c1c(-c2ccccc2)[nH]c2ncccc12` (centres undefined) are 7%, 39%, 1100 nM, above 10000 nM and 159 µM.
